Assay results: ChEMBL document CHEMBL2203253, “An ecofriendly synthesis and DNA binding interaction study of some pyrazolo [1,5-a]pyrimidines derivatives” (Bioorg Med Chem Lett, 2012)
The source made the active and inactive calls. No cut-off for these calls is given here.

Experiments:
Type in all cases: nucleic-acid assay
Details in all cases: Bos taurus
Nucleic Acid [1] = assay: Binding affinity to calf thymus DNA assessed as hypochromicity at 30 uM by UV-visible absorption spectroscopy
Procedure, shortened: (§1)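 CT-DNA checked for purity by A260/A280; concentration per nucleotide from extinction coefficient at 260 nm (6600 M-1 cm-1). Compound held constant at 30 μM in 50% DMSO/phosphate buffer, pH 7.2 (5 mM in one passage, 0.2 M in another). DNA titrated from 0 to 100 μM, spectra recorded after each addition once equilibrated.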

Nucleic Acid [2] = assay: Binding affinity to calf thymus DNA assessed as increase in viscosity of short, rod-like DNA at compound to DNA ratio of 0.2 to 1.4 by viscometer
Procedure, shortened: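 Viscometer titration of CT-DNA solution (496.2 μmol/L) in phosphate buffer pH 7.2 with increasing compound concentrations. Flow time measured at 25 °C in an Ostwald viscometer, with the same method for each compound.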

Nucleic Acid [3] = assay: Binding affinity to calf thymus DNA assessed as intrinsic binding constant by UV-visible absorption spectroscopy; procedure, shortened: as §1
Nucleic Acid [4] = assay: Binding affinity to calf thymus DNA assessed as melting temperature at 5 to 10 uM by thermal denaturation analysis
Procedure, shortened: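 Thermal melting of CT-DNA (50 μM) in phosphate buffer pH 7.2, with and without compound (5–10 μM). Absorbance at 260 nm followed across temperatures. Tm taken as the point of 50% strand separation, with curve width from the 10–90% absorbance rise.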

Nucleic Acid [5] = assay: Binding affinity to calf thymus DNA assessed as bathochromic shift at 30 uM by UV-visible absorption spectroscopy; procedure, shortened: as §1

Compound	Activity (Nucleic Acid [1])	Activity (Nucleic Acid [2])	Kb (Nucleic Acid [3])	Tm (Nucleic Acid [4])	Activity (Nucleic Acid [5])
CCCCc1nc(Cl)c(/C=C2/C(=O)N(c3ccccc3)N=C2C)[nH]1	Active	Active	5.21 ×10⁵ /M	80 °C	Active
CCCCc1nc(Cl)c([C@@H]2[C@H]3C(C)=NN(c4ccccc4)C3=Nc3c(/N=N/c4ccc(Cl)cc4)c(N)nn32)[nH]1	Active	Active	5.7 ×10⁵ /M	82 °C	Active
